Measurements reported in ChEMBL document CHEMBL1143741, “Sirtuin 2 inhibitors rescue alpha-synuclein-mediated toxicity in models of Parkinson's disease” (Science, 2007).
Calls of active or inactive are those of the source. No cut-off for these calls is given here.

Tests used:
[1] = target: T1, NAD-dependent protein deacetylase sirtuin-1 (Homo sapiens, UniProt Q96EB6); assay: Inhibition of human recombinant SIRT1 using fluorescent peptide substrate by fluorescent assay
T1 sequence (Q96EB6 whole entry): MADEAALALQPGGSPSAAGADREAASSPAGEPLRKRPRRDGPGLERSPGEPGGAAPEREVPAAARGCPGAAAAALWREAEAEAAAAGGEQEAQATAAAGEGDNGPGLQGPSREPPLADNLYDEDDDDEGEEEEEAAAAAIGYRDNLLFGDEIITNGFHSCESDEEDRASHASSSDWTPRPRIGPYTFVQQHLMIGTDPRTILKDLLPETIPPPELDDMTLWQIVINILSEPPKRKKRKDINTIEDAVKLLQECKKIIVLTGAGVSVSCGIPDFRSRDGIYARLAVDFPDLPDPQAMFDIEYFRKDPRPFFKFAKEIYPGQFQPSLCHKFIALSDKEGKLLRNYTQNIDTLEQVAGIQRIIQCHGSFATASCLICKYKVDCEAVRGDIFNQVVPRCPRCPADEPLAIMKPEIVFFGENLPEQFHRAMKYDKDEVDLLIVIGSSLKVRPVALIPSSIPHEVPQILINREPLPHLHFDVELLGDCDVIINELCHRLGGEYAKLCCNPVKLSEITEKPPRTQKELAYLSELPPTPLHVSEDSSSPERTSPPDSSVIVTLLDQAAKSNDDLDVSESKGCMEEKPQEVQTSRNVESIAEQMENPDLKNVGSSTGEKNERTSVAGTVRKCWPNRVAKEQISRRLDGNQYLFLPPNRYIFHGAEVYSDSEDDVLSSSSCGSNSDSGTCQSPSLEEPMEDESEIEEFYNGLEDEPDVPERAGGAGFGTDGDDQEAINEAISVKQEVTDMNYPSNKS
Outline: (§1)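 Recombinant human SIRT1 or SIRT2 tested in an in vitro fluorometric deacetylation assay. Dose-response inhibition profiles were run, and IC50 was calculated from them.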

Midbrain = assay: Protection of dopaminergic cell death in rat embryo midbrain transduced with lentivirus encoding alphaSyn-A53T mutant assessed as tyrosine hydroxylase positive cells; format: functional, tissue-based
Outline: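 Primary midbrain cultures transduced with α-SynA53T lentivirus (multiplicity of infection = 5) in the presence of vehicle (DMSO) or increasing compound concentrations. Untransduced DMSO-treated (0.2%, v/v) cells served as control. Stained for MAP2 and TH; viability = percentage of MAP2-positive cells also TH-positive. Means ± SEM, N > 3; one-way ANOVA with Dunnett's post hoc test versus α-SynA53T alone.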

Drosophila = assay: Protective effect against alphaSyn mediated toxicity in wild-type transgenic Drosophila expressing elav-GAL4; UAS-synWT assessed as rescue of dorsomedial neurons after drug administration for the first 20 days of adult life; format: functional, organism-based
Outline: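 Transgenic α-Syn flies were fed compound at 250, 500 or 1000 μM, or DMSO, for the first 20 days of adult life. TH-positive dopamine neurons in the dorsomedial cluster were then assessed in 20-day-old flies. Significance was set at P < 0.01.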

[2] = target: T2, NAD-dependent protein deacetylase sirtuin-3, mitochondrial (Homo sapiens, UniProt Q9NTG7); assay: Inhibition of human recombinant SIRT3 using fluorescent peptide substrate by fluorescent assay
T2 sequence (Q9NTG7 whole entry): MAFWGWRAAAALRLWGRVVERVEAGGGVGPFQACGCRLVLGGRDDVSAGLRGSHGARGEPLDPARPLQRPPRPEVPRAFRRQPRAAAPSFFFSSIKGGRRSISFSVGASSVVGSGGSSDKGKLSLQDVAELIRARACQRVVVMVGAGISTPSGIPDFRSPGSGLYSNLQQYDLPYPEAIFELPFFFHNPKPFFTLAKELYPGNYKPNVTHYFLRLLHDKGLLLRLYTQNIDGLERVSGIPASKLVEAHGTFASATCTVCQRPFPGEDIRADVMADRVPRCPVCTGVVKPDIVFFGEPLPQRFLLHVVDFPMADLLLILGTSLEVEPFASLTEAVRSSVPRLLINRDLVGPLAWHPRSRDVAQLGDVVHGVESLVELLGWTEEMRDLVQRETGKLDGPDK

[3] = target: T3, NAD-dependent protein deacetylase sirtuin-2 (Homo sapiens, UniProt Q8IXJ6); assay: Inhibition of human recombinant SIRT2 using fluorescent peptide substrate by fluorescent assay; outline: as §1
T3 sequence (Q8IXJ6 whole entry): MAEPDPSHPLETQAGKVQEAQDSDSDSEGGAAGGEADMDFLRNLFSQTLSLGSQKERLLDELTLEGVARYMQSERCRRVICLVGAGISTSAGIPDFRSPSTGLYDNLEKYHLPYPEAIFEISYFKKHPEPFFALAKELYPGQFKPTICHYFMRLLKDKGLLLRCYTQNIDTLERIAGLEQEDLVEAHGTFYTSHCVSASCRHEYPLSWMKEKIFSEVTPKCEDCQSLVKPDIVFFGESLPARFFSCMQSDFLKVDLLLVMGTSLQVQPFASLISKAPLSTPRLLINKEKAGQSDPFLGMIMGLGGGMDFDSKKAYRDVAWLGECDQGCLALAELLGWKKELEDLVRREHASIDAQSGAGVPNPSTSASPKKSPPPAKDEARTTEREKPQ

| Structure (SMILES) | IC50 [1] [µM] | IC50 [2] [µM] | IC50 [3] [µM] | Activity (Midbrain) | Activity (Drosophila) |
| --- | --- | --- | --- | --- | --- |
| N#C/C(=C\c1ccc(-c2cc(Cl)ccc2Cl)o1)C(=O)Nc1cccc2ncccc12 | > 50 | – | – | Active | Dose-dependent effect |
| O=C(c1ccc(Cl)cc1)N1CCN(c2ccc([N+](=O)[O-])c3ncccc23)CC1 | > 50 | > 50 | 35 | Active | – |
| N#C/C(=C\c1ccc(-c2cccc(Cl)c2Cl)o1)C(=O)Nc1cccc2ncccc12 | > 50 | > 50 | > 10 | – | – |
| N#C/C(=C\c1ccc(-c2cccc(C(F)(F)F)c2)o1)C(=O)Nc1cccc2cccnc12 | > 50 | > 50 | > 50 | – | – |

Continued, in another order:

| IC50 [1] [µM] | IC50 [2] [µM] | IC50 [3] [µM] | Structure (SMILES) | Activity (Midbrain) | Activity (Drosophila) |
| --- | --- | --- | --- | --- | --- |
| – | > 50 | 5.5 | N#C/C(=C\c1ccc(-c2ccccc2Cl)o1)C(=O)Nc1cccc2ncccc12 | – | – |
| > 50 | > 50 | > 50 | N#C/C(=C\c1ccc(-c2cccc(Cl)c2Cl)o1)C(=O)Nc1cccc2cccnc12 | – | – |
| – | > 5 | > 50 | N#C/C(=C\c1ccc(-c2cc(Cl)ccc2Cl)o1)C(=O)Nc1cccc2cccnc12 | – | – |
| – | > 50 | > 50 | N#C/C(=C\c1ccc(-c2ccccc2Cl)o1)C(=O)Nc1cccc2cccnc12 | – | – |
| > 50 | > 50 | 6 | N#C/C(=C\c1ccc(-c2cccc(C(F)(F)F)c2)o1)C(=O)Nc1cccc2ncccc12 | – | – |
